High-throughput results deposited in PubChem BioAssay by The Scripps Research Institute Molecular Screening Center.
Sampled rows, rich in hits. Any-hit rate of the full collection: about 3.3%.
PRMT1 FP inh – inhibitors of human PRMT1; Q99873; hit rate 1.3% among 370,000; recombinant PRMT1, activity-based probe fluorescence polarization; inhibition, % at 2.79 µM; AID 652257;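 active = inhibition above about 21% made by adding two undisclosed values, limit read from the data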
rCAG binder – binds r(CAG) RNA repeats | r(CAG) RNA repeat, TO-PRO-1 dye displacement fluorescence | inhibition, % at 3 µM | hit rate 1.3% among 370,000 | AID 651821;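 active = inhibition above the plate cutoff, the mean of all test compounds on that plate plus 3 SD, cut at about 35% in these data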;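 also: higher means more dye released from RNA so lower well fluorescence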
SIAE inh – inhibitors of human sialic acid acetylesterase SIAE; SIAE FP-Rh probe binding, fluorescence polarization; hit rate 0.69% among 370,000; inhibition, % at 9.66 µM;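 active = inhibition above a cutoff: mean of compounds within the control limits plus 3 SD of those, cut at about 17% in these data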
Target sequence (Q9HAT2 whole entry, looked up): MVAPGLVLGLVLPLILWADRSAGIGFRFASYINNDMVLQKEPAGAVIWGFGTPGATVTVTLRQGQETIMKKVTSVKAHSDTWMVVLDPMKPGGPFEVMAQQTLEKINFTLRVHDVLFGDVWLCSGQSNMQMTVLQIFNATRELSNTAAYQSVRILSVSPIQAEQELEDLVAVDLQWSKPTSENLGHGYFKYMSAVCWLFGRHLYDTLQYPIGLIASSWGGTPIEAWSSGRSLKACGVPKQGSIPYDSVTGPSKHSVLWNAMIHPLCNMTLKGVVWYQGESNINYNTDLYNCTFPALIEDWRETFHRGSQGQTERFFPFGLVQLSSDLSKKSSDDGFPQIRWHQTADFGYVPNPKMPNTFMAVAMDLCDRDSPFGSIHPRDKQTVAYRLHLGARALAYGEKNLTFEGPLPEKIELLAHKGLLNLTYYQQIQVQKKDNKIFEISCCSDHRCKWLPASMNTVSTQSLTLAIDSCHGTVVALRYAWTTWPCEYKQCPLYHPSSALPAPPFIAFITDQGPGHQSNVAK
TCR-CD3 inh – blocks the human TCR-CD3 interaction; TAMRA-labeled TCR probe fluorescence, biochemical; inhibition, % at 9.4 µM; hit rate 0.37% among 360,000; AID 651800; in the data active = inhibition above about 19%;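 also: recombinant mutant TCR 2C K166C tagged with TAMRA read by polarization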
ABHD4 inh – ABHD4 (mouse) inhibition, primary FP screen; purified mABHD4, FP-Rh probe fluorescence polarization; inhibition, % at 8.92 µM; hit rate 0.54% among 370,000;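 active = inhibition exceeding the mean over every tested compound plus 3 SD, cut at about 30% in these data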
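Test system: mABHD4 protein; Read-out basis: % inhibition; Incubation: 45 min + 60 min at 25 °C; Repeats: single replicate; Technique: fluorescence polarization with parallel and perpendicular emission, 525/598 nm; Compound: 8.92 µM, single dose; Benchmarks: full inhibition S159A mutant plus DMSO, zero as sample-well median.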
rCAG binder conf – r(CAG) RNA repeat binding, confirmation; shares compounds with rCAG binder; TO-PRO-1 dye displacement fluorescence; inhibition, % at 3 µM; hit rate 70% among 4,300; AID 652065;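 active = inhibition above a per-plate cutoff, the mean inhibition of sample wells plus 3 SD, cut at about 35% in these data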;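 also: loss of TO-PRO-1 fluorescence as compound displaces dye from 1x1 AA loop RNA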
dCAG dye counter – disrupts DNA CAG TO-PRO-1 complex, flagging rCAG hits; hit rate 94% among 4,300; d(CAG) DNA oligo TO-PRO-1 dye displacement, fluorescence; inhibition, % at 3 µM; shares compounds with rCAG binder;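 active = inhibition above its plate's cutoff, the mean test-well inhibition plus 3 SD, cut at about 4.8% in these data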;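 also: hits displace the dye from DNA and so lower well fluorescence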
Numbers stand for hits; . = inactive; / = no result given.

SMILES	PRMT1 FP inh	rCAG binder	SIAE inh	TCR-CD3 inh	ABHD4 inh	rCAG binder conf	dCAG dye counter
Cc1cc(C)cc(NS(=O)(=O)c2ccc(NC(=O)C3CCCCC3C(=O)O)cc2)c1 (stereo unspecified)	.	36	.	.	.	.	4.8
CC1(C(=O)NS(=O)(=O)c2ccc(Cl)cc2)CCN1C(=O)CCc1ccc(Cl)cc1Cl (stereo unspecified)	.	52	.	.	.	49	13
O=c1[nH]c2cc(S(=O)(=O)CCO)ccc2o1	.	35.9	.	.	.	.	.
CC1CCc2c(sc(NC(=O)COC(=O)c3ccc(NC(=O)CC#N)cc3)c2C#N)C1 (stereo unspecified)	.	39.4	.	.	.	37.0	17.7
COc1ccc(C2CCC3(CCC(=O)N3CCO)CC2)cc1 (stereo unspecified)	.	.	.	/	.	/	/
COC(=O)c1c(NC(=O)/C=C/C(=O)O)sc(C)c1-c1ccc(C)cc1	.	.	.	.	.	/	/
O=C1NC(=O)/C(=C/c2ccccc2OCc2ccccc2)S1	.	67	.	.	.	60	16
CC(=O)c1cc(-c2ccc(-c3ccccc3)c(F)c2)c(=O)n2c1CCC2	.	.	.	/	.	/	/
O=C(N[C@H](Cc1ccc(Cl)cc1)C(=O)O)OCC1c2ccccc2-c2ccccc21	.	40	.	.	.	66	24
NC(COCc1ccccc1)c1csc(NC(=O)Nc2cccc(C(F)(F)F)c2)n1 (stereo unspecified)	.	43	.	.	.	.	5.1
CCC(NC(=O)c1ccc2c(c1)c(C)c(C)n2Cc1ccc(Cl)cc1)c1ccccc1 (stereo unspecified)	.	.	.	/	.	/	/
CC(=O)c1cccc(NC(=O)c2ccc(Br)o2)c1	.	.	.	.	.	/	/
O=C(O)c1cccc(S(=O)(=O)Nc2ccc3oc(=O)sc3c2)c1	85.3	41.6	.	.	.	.	.
CC(C)=CCCC1(C)C=Cc2c(c(C)cc3c2[nH]c2cc(O)ccc23)O1 (stereo unspecified)	.	51	.	.	.	.	15
CC1(C(=O)NS(=O)(=O)c2ccc(Cl)s2)CCN1C(=O)Cc1ccc(Cl)cc1Cl (stereo unspecified)	.	40	.	.	.	40	11
COc1ccc([N+](=O)[O-])cc1-c1[nH]c(-c2ccc(C(=O)O)cc2)nc1-c1ccccc1	.	55	.	.	.	48	16
O=C(NCCc1nc2ccccc2n1C/C=C/c1ccccc1)C1CCCCC1	.	/	.	/	.	/	/
Cc1ccc(-c2csc3nc(SCC(=O)Nc4ccc(Cl)c(C(=O)O)c4)[nH]c(=O)c23)cc1	.	80.6	.	.	.	55.1	20.2
Cc1cccc(Nc2nnc(SCC(=O)c3ccc(O)cc3O)s2)c1	.	.	.	.	.	/	/
Cc1ccccc1S(=O)(=O)NC(=O)C1(C)CCN1C(=O)C1(c2ccc(Cl)cc2)CCC1 (stereo unspecified)	.	48	.	.	.	37	8.8
COc1ccc(OCC(=O)Nc2cc(NC(=O)COc3ccc(OC)cc3)cc(C(=O)O)c2)cc1	.	38	.	.	.	52	17
COc1ccc(C(=O)NCCN2C(=O)C3C4C=CC(C4)C3C2=O)cc1OC (stereo unspecified)	.	.	.	/	.	/	/
CCCc1cc(=O)[nH]c(SCC(=O)Nc2nc(-c3ccccc3)cs2)n1	.	45	.	.	.	56	19
O=C(OC12CCCN(C1)/C(=C/c1ccncc1)C2)c1cccc(F)c1 (stereo unspecified)	.	.	.	/	.	/	/
O=S(=O)(Nc1nc2ccccc2nc1Nc1ccc2c(c1)OCCO2)c1cccs1	.	90.9	.	.	.	82.7	51.1
SMILES	PRMT1 FP inh	rCAG binder	SIAE inh	TCR-CD3 inh	ABHD4 inh	rCAG binder conf	dCAG dye counter
O=C(N[C@H]1CC[C@@H]2SC[C@@H](C(=O)O)N2C1=O)OCC1c2ccccc2-c2ccccc21	.	.	.	/	.	/	/
O=C(CNc1ccc2ccccc2c1)N/N=C/c1ccc(C(=O)O)cc1	.	.	.	.	.	/	/
CCOc1ccccc1/C=N/NC(=O)c1cccc(S(=O)(=O)N(CC)CC)c1	.	.	.	.	.	/	/
COc1ccc(NC(=S)Nc2cc(C)[nH]n2)cc1Cl	.	.	.	.	.	/	/
Cc1ccc(-n2c(SCC(=O)Nc3cccc4ccccc34)nnc2-c2cnccn2)cc1	.	.	.	/	.	/	/
FC(F)(F)c1cc(CNC2CCC23CCCCC3)ccc1Cl (stereo unspecified)	.	/	.	/	.	/	/
COc1ccc(-n2c(SCC(=O)NNC(=S)Nc3ccccc3)nc3ccccc3c2=O)cc1	.	50	.	/	.	43	16
O=S1(=O)c2c(NCc3ccco3)cccc2Oc2ccccc2CN1Cc1cn(Cc2ccc(F)cc2)nn1	.	.	.	/	.	/	/
O=[N+]([O-])c1ccc2nc(NS(=O)(=O)c3ccc(F)cc3)sc2c1	.	43	.	.	.	.	.
Cc1ccc2cc(CN(CCN3CCOCC3)Cc3nnnn3Cc3ccco3)c(=O)[nH]c2c1C	.	.	.	.	.	/	/
Cc1noc(C)c1S(=O)(=O)NC(=O)C1(C)CCN1C(=O)c1ccccc1CCc1ccccc1 (stereo unspecified)	.	.	.	.	.	/	/
O=C1NC(c2ccccc2Cl)Nc2ccccc21 (stereo unspecified)	.	.	.	.	.	/	/
CC(C)CC(C(=O)Nc1oc(-c2ccccc2)c(-c2ccccc2)c1C#N)N1C(=O)c2ccccc2C1=O (stereo unspecified)	.	51	.	.	.	39	19
C=CCNCc1ccc(OC)cc1OC	.	.	.	/	.	/	/
COc1cccc(OC)c1NC(=O)OCCN1CCCC12CCC(c1ccccc1)CC2 (stereo unspecified)	.	/	.	/	.	/	/
COC(=O)C1CN(Cc2cn(Cc3ccc(OC)cc3)nn2)CCS(=O)(=O)N1Cc1ccccc1 (stereo unspecified)	.	.	.	/	.	/	/
CCc1cccc(NC(=O)CSc2nnc(Cc3ccc(OC)cc3)c(=O)[nH]2)c1	.	46	.	.	.	42	9.3
CCCCCCNC(=O)C1CSCCS(=O)(=O)N1Cc1ccc(OC)cc1 (stereo unspecified)	.	.	.	/	.	/	/
CCCCC(NC(=O)Cc1c(C)c2cc3c(C)c(C)oc3c(C)c2oc1=O)C(=O)O (stereo unspecified)	.	38	.	.	.	41	9.7
CCCCCCCCNC(=O)C1CSCCS(=O)(=O)N1Cc1ccccc1 (stereo unspecified)	.	.	.	/	.	/	/
